Assay [1] has as its system T47D. Briefly: Inhibition of PR-A gene expression in human T47D cells at 25 nM by syber green assay in presence of 10 nM estradiol. It counts as functional, cell-based.
Assay [2] has as its system T47D. Briefly: Inhibition of PR-A mRNA gene expression in human T47D cells at 100 nM by syber green assay. The class given is functional. An outline of the steps: (§1)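 T47D cells plated at 80,000/well without antibiotics two days before Oligofectamine transfection with agRNA duplex (25 or 100 nM final); medium changed at 24 h, harvest day 5 unless stated otherwise. TRIzol total RNA; PR mRNA by real-time PCR with SYBR Green: 50 °C 2 min, 95 °C 10 min, 40 cycles 95 °C 15 s/60 °C 1 min.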

Assay [3] deals with T47D. Briefly: Inhibition of androgen receptor expression in human T47D cells after 12 days at 100 nM by syber green assay. It counts as functional, cell-based. In a few lines:
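AR expression in T47D cells, grown in RPMI-1640 with 10% FBS, NEAA and insulin. Plated antibiotic-free two days before Oligofectamine transfection with 100 nM duplex RNA; medium replaced after 24 h. TRIzol total RNA. SYBR Green real-time PCR: 50 °C 2 min, 95 °C 10 min, 40 cycles of 95 °C 15 s and 60 °C 1 min.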

For assay [4], the system named is T47D. Briefly: Inhibition of PR-B gene expression in human T47D cells at 25 nM by syber green assay in presence of 10 nM estradiol. It counts as functional, cell-based.
Assay [5] concerns T47D. Briefly: Inhibition of PR-B mRNA gene expression in human T47D cells at 100 nM by syber green assay. The class given is functional. An outline of the steps:
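T47D cells in RPMI-1640 with 10% FBS, NEAA, insulin, 37 °C, 5% CO2. Plated two days before transfection without antibiotics. Oligofectamine-mediated duplex RNA transfection at 100 nM final, medium changed at 24 h, harvest five days post-transfection. Total RNA extracted with TRIzol. hPR mRNA quantified by SYBR Green qPCR: 50 °C 2 min, 95 °C 10 min, then 40 cycles of 95 °C 15 s / 60 °C 1 min.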

Assay [6] concerns T47D. Briefly: Inhibition of PR-A gene expression in human T47D cells at 25 nM by syber green assay. It counts as functional. An outline of the steps: as §1
In assay [7] the test system is T47D. Briefly: Inhibition of PR-B gene expression in human T47D cells at 25 nM by syber green assay. It counts as functional. In a few lines: as §1

Activity calls are given as the source filed them. The rule behind the calls is not given here. A value given as a limit tells only on which side of the number the result lay.

Turning to `Cc1cn(CC(=O)N(CCNC(=O)CN(CCNC(=O)CN(CCNC(=O)CN(CCNC(=O)CN(CCNC(=O)CN(CCNC(=O)CN(CCNC(=O)CN(CCNC(=O)CN(CCNC(=O)CN(CCNC(=O)CN(CCNC(=O)CN(CCNC(=O)CN(CCNC(=O)CN(CCNC(=O)CN(CCNC(=O)CN(CCNC(=O)CN(CCNC(=O)CN(CCNC(=O)CN(CCNC(=O)CN(CCNC(=O)CN)C(=O)Cn2ccc(=O)[nH]c2=O)C(=O)Cn2ccc(N)nc2=O)C(=O)Cn2ccc(=O)[nH]c2=O)C(=O)Cn2ccc(N)nc2=O)C(=O)Cn2ccc(N)nc2=O)C(=O)Cn2cnc3c(N)ncnc32)C(=O)Cn2ccc(N)nc2=O)C(=O)Cn2ccc(N)nc2=O)C(=O)Cn2ccc(=O)[nH]c2=O)C(=O)Cn2ccc(N)nc2=O)C(=O)Cn2ccc(N)nc2=O)C(=O)Cn2ccc(N)nc2=O)C(=O)Cn2cnc3c(N)ncnc32)C(=O)Cn2cnc3c(=O)[nH]c(N)nc32)C(=O)Cn2ccc(N)nc2=O)C(=O)Cn2cnc3c(=O)[nH]c(N)nc32)C(=O)Cn2ccc(N)nc2=O)C(=O)Cn2ccc(N)nc2=O)C(=O)Cn2ccc(N)nc2=O)CC(=O)NCCN(CC(=O)NCC(=O)O)C(=O)Cn2cc(C)c(=O)[nH]c2=O)c(=O)[nH]c1=O`, the inhibition entry in assay [1], in assay [3] and in assay [4] was “Active” each time. For the same molecule, the inhibition at 0.1 µM in assay [2] and in assay [5] was below 20% in each case.

For `Cc1cn(CC(=O)N(CCNC(=O)CN(CCNC(=O)CN(CCNC(=O)CN(CCNC(=O)CN(CCNC(=O)CN(CCNC(=O)CN(CCNC(=O)CN(CCNC(=O)CN(CCNC(=O)CN(CCNC(=O)CN(CCNC(=O)CN(CCNC(=O)CN(CCNC(=O)CN(CCNC(=O)CN(CCNC(=O)CN(CCNC(=O)CN(CCNC(=O)CN(CCNC(=O)CN(CCNC(=O)CN(CCNC(=O)CN)C(=O)Cn2ccc(=O)[nH]c2=O)C(=O)Cn2ccc(N)nc2=O)C(=O)Cn2ccc(N)nc2=O)C(=O)Cn2ccc(N)nc2=O)C(=O)Cn2ccc(=O)[nH]c2=O)C(=O)Cn2cnc3c(N)ncnc32)C(=O)Cn2cnc3c(=O)[nH]c(N)nc32)C(=O)Cn2cnc3c(N)ncnc32)C(=O)Cn2cnc3c(=O)[nH]c(N)nc32)C(=O)Cn2cnc3c(=O)[nH]c(N)nc32)C(=O)Cn2cnc3c(N)ncnc32)C(=O)Cn2cnc3c(=O)[nH]c(N)nc32)C(=O)Cn2cnc3c(=O)[nH]c(N)nc32)C(=O)Cn2cnc3c(N)ncnc32)C(=O)Cn2cnc3c(=O)[nH]c(N)nc32)C(=O)Cn2cnc3c(=O)[nH]c(N)nc32)C(=O)Cn2ccc(N)nc2=O)C(=O)Cn2cnc3c(=O)[nH]c(N)nc32)C(=O)Cn2ccc(=O)[nH]c2=O)CC(=O)NCCN(CC(=O)NCC(=O)O)C(=O)Cn2cc(C)c(=O)[nH]c2=O)c(=O)[nH]c1=O`, the inhibition entry in assay [1] and in assay [4] was “Active” in each case. Also, the results for the inhibition at 0.1 µM in assay [2] and in assay [5] were 41% and 48%, respectively. Further, the inhibition at 0.025 µM in assay [6] and in assay [7] was below 20% throughout.

As to `Cc1cn(CC(=O)N(CCNC(=O)CN(CCNC(=O)CN(CCNC(=O)CN(CCNC(=O)CN(CCNC(=O)CN(CCNC(=O)CN(CCNC(=O)CN(CCNC(=O)CN(CCNC(=O)CN(CCNC(=O)CN(CCNC(=O)CN(CCNC(=O)CN(CCNC(=O)CN(CCNC(=O)CN(CCNC(=O)CN(CCNC(=O)CN(CCNC(=O)CN(CCNC(=O)CN(CCNC(=O)CN(CCNC(=O)CN)C(=O)Cn2cnc3c(=O)[nH]c(N)nc32)C(=O)Cn2ccc(=O)[nH]c2=O)C(=O)Cn2ccc(=O)[nH]c2=O)C(=O)Cn2cnc3c(N)ncnc32)C(=O)Cn2cnc3c(=O)[nH]c(N)nc32)C(=O)Cn2cnc3c(N)ncnc32)C(=O)Cn2cnc3c(N)ncnc32)C(=O)Cn2cnc3c(N)ncnc32)C(=O)Cn2cnc3c(=O)[nH]c(N)nc32)C(=O)Cn2ccc(N)nc2=O)C(=O)Cn2ccc(=O)[nH]c2=O)C(=O)Cn2cnc3c(=O)[nH]c(N)nc32)C(=O)Cn2ccc(=O)[nH]c2=O)C(=O)Cn2ccc(N)nc2=O)C(=O)Cn2ccc(=O)[nH]c2=O)C(=O)Cn2cnc3c(=O)[nH]c(N)nc32)C(=O)Cn2cnc3c(=O)[nH]c(N)nc32)C(=O)Cn2ccc(N)nc2=O)C(=O)Cn2ccc(N)nc2=O)CC(=O)NCCN(CC(=O)NCC(=O)O)C(=O)Cn2cc(C)c(=O)[nH]c2=O)c(=O)[nH]c1=O`, the inhibition entry in assay [1] and in assay [4] was “Active” throughout. Also, the inhibition at 0.1 µM in assay [2] and in assay [5] was below 20% throughout. In addition, the inhibition at 0.025 µM in assay [6] and in assay [7] was below 20% in each case.

For `Cc1cn(CC(=O)N(CCNC(=O)CN(CCNC(=O)CN(CCNC(=O)CN(CCNC(=O)CN(CCNC(=O)CN(CCNC(=O)CN(CCNC(=O)CN(CCNC(=O)CN(CCNC(=O)CN(CCNC(=O)CN(CCNC(=O)CN(CCNC(=O)CN(CCNC(=O)CN(CCNC(=O)CN(CCNC(=O)CN(CCNC(=O)CN(CCNC(=O)CN(CCNC(=O)CN(CCNC(=O)CN(CCNC(=O)CN)C(=O)Cn2cnc3c(=O)[nH]c(N)nc32)C(=O)Cn2ccc(=O)[nH]c2=O)C(=O)Cn2ccc(=O)[nH]c2=O)C(=O)Cn2cnc3c(=O)[nH]c(N)nc32)C(=O)Cn2ccc(=O)[nH]c2=O)C(=O)Cn2ccc(=O)[nH]c2=O)C(=O)Cn2cnc3c(N)ncnc32)C(=O)Cn2cnc3c(=O)[nH]c(N)nc32)C(=O)Cn2cnc3c(N)ncnc32)C(=O)Cn2cnc3c(N)ncnc32)C(=O)Cn2cnc3c(N)ncnc32)C(=O)Cn2cnc3c(=O)[nH]c(N)nc32)C(=O)Cn2ccc(N)nc2=O)C(=O)Cn2ccc(=O)[nH]c2=O)C(=O)Cn2cnc3c(=O)[nH]c(N)nc32)C(=O)Cn2ccc(=O)[nH]c2=O)C(=O)Cn2ccc(N)nc2=O)C(=O)Cn2ccc(=O)[nH]c2=O)C(=O)Cn2cnc3c(=O)[nH]c(N)nc32)CC(=O)NCCN(CC(=O)NCC(=O)O)C(=O)Cn2cc(C)c(=O)[nH]c2=O)c(=O)[nH]c1=O`, the inhibition entry in assay [1] and in assay [4] was “Active” throughout. Besides, the inhibition at 0.1 µM in assay [2] and in assay [5] was below 20% in each case. In addition, the inhibition at 0.025 µM in assay [6] and in assay [7] was below 20% in each case.

Take `Cc1cn(CC(=O)N(CCNC(=O)CN(CCNC(=O)CN(CCNC(=O)CN(CCNC(=O)CN(CCNC(=O)CN(CCNC(=O)CN(CCNC(=O)CN(CCNC(=O)CN(CCNC(=O)CN(CCNC(=O)CN(CCNC(=O)CN(CCNC(=O)CN(CCNC(=O)CN(CCNC(=O)CN(CCNC(=O)CN(CCNC(=O)CN(CCNC(=O)CN(CCNC(=O)CN(CCNC(=O)CN(CCNC(=O)CN)C(=O)Cn2cnc3c(=O)[nH]c(N)nc32)C(=O)Cn2cnc3c(=O)[nH]c(N)nc32)C(=O)Cn2ccc(N)nc2=O)C(=O)Cn2cnc3c(=O)[nH]c(N)nc32)C(=O)Cn2ccc(=O)[nH]c2=O)C(=O)Cn2ccc(=O)[nH]c2=O)C(=O)Cn2cnc3c(=O)[nH]c(N)nc32)C(=O)Cn2ccc(=O)[nH]c2=O)C(=O)Cn2ccc(=O)[nH]c2=O)C(=O)Cn2cnc3c(N)ncnc32)C(=O)Cn2cnc3c(=O)[nH]c(N)nc32)C(=O)Cn2cnc3c(N)ncnc32)C(=O)Cn2cnc3c(N)ncnc32)C(=O)Cn2cnc3c(N)ncnc32)C(=O)Cn2cnc3c(=O)[nH]c(N)nc32)C(=O)Cn2ccc(N)nc2=O)C(=O)Cn2ccc(=O)[nH]c2=O)C(=O)Cn2cnc3c(=O)[nH]c(N)nc32)C(=O)Cn2ccc(=O)[nH]c2=O)CC(=O)NCCN(CC(=O)NCC(=O)O)C(=O)Cn2cc(C)c(=O)[nH]c2=O)c(=O)[nH]c1=O`: the inhibition entry in assay [1] and in assay [4] was “Active” in each case. For the same molecule, the inhibition at 0.1 µM in assay [2] and in assay [5] was below 20% in each case. In addition, the inhibition at 0.025 µM in assay [6] and in assay [7] was below 20% in each case.

For `Cc1cn(CC(=O)N(CCNC(=O)CN(CCNC(=O)CN(CCNC(=O)CN(CCNC(=O)CN(CCNC(=O)CN(CCNC(=O)CN(CCNC(=O)CN(CCNC(=O)CN(CCNC(=O)CN(CCNC(=O)CN(CCNC(=O)CN(CCNC(=O)CN(CCNC(=O)CN(CCNC(=O)CN(CCNC(=O)CN(CCNC(=O)CN(CCNC(=O)CN(CCNC(=O)CN(CCNC(=O)CN(CCNC(=O)CN(CCNC(=O)CN)C(=O)Cn2ccc(N)nc2=O)C(=O)Cn2ccc(=O)[nH]c2=O)C(=O)Cn2cnc3c(=O)[nH]c(N)nc32)C(=O)Cn2cnc3c(=O)[nH]c(N)nc32)C(=O)Cn2ccc(N)nc2=O)C(=O)Cn2ccc(N)nc2=O)C(=O)Cn2cnc3c(N)ncnc32)C(=O)Cn2cnc3c(=O)[nH]c(N)nc32)C(=O)Cn2ccc(=O)[nH]c2=O)C(=O)Cn2ccc(N)nc2=O)C(=O)Cn2ccc(N)nc2=O)C(=O)Cn2cnc3c(N)ncnc32)C(=O)Cn2ccc(N)nc2=O)C(=O)Cn2cnc3c(N)ncnc32)C(=O)Cn2cnc3c(=O)[nH]c(N)nc32)C(=O)Cn2ccc(N)nc2=O)C(=O)Cn2ccc(=O)[nH]c2=O)C(=O)Cn2cnc3c(=O)[nH]c(N)nc32)C(=O)Cn2ccc(=O)[nH]c2=O)C(=O)Cn2cc(C)c(=O)[nH]c2=O)CC(=O)O)c(=O)[nH]c1=O`, the inhibition entry in assay [1] and in assay [4] was “Active” throughout. The inhibition (commonly the percentage by which the read-out fell short of the control) at 0.1 µM was determined as 26% in assay [2] and 71% in assay [5]. For the same molecule, the inhibition at 0.025 µM in assay [6] and in assay [7] was below 20% throughout.

The record behind these values is ChEMBL document CHEMBL1250442, “Inhibiting gene expression at transcription start sites in chromosomal DNA with antigene RNAs” (Nat Chem Biol, 2005).
